Source: PubChem
Sampled rows, rich in hits. Any-hit rate of the full collection: about 9.2%.
Lmaj promast = Leishmania major promastigote growth inhibition, primary screen; Leishmania major promastigotes, resazurin fluorescence viability; hit rate 9% among 200,000; inhibition, % at 10 µM; in the data active = inhibition above about 50%;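 note: promastigotes grown with compound for 44 hours at 28 °C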
Autophagy HCS = autophagy modulators in MEF cells, primary screen, imaging, high-content, MEF GFP-LC3; MEF GFP-LC3 puncta imaging; test concentration mostly 10 µM; calls only at 10 µM (by protocol); hit rate 0.98% among 190,000;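 active = percentage of spot-positive cells more than 3 SD above its plate mean, without a fluorescence outlier flag or 80% toxicity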;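 note: spot-positive cell cutoff set from DMSO-treated cells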
bCat KO growth = primary screen for growth suppressors in beta-catenin knockout HCT116 cells (colon tumor, human) | HCT116 beta-catenin knockout viability, CellTiter-Glo, 60 h; hits give low values | viability, % at 10 µM | hit rate 1.5% among 140,000 | AID 818, 2007;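 active = viability at or under a set limit, the compound median less 4 SD, cut at about 6% in these data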;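 note: 0% = Hyamine 1622 control at 20 µM and 100% = untreated cell control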
PTEN del growth = growth suppression of PTEN-null HCT116, primary screen, cell-based, CellTiter-Glo; HCT116 PTEN-null viability, 60 h; hits give low values; viability, % at 10 µM; hit rate 1.2% among 140,000; AID 827, 2007;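 active = viability at or below a set limit, 4 SD under the median of all tested compounds, cut at about 3.7% in these data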;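 note: PTEN knockout HCT116 line with beta catenin targeted HCT116 as companion control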
Dynein transport = inhibitors of GR-EGFP nuclear translocation, primary screen, dynein cargo transport inhibitor project, imaging, high-content, 3617.4 mouse cells; AID 1381, 2008; test concentration mostly 20 µM; stimulated with dexamethasone, 1 µM; hits give low values; z-score, hits read low; hit rate 0.47% among 220,000;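 active = plate z-score of nuclear minus cytoplasmic receptor signal below a set negative limit, without overly bright fluorescence or cell loss, cut at about -3.5 in these data, passing the limit was not always enough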;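 note: z-score of nuclear minus cytoplasmic ring GR-EGFP intensity difference per well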
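Buffer or medium: tet-free, stripped-serum medium; reagent: dexamethasone at 1.0 µM final, 30 min; incubation: 48 h induction, 1 h compound, 30 min dex at 37 °C; measured by: formaldehyde fixation, Hoechst nuclear stain, 10x automated fluorescence imaging; read-out: nuclear-to-cytoplasmic GR-EGFP distribution per well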
The depositor's hits bear a star; i = inactive; / = not tested or not shown; + = active, no number.

SMILES	Lmaj promast	Autophagy HCS	bCat KO growth	PTEN del growth	Dynein transport
O=C(CN1CCCCCCC1)N/N=C/c1ccc(F)cc1F	61*	i	103	93	1.2
Cc1cccnc1NC(=O)c1ccc(S(=O)(=O)N2CC(C)OC(C)C2)cc1 (stereo not drawn)	-7	i	/	/	0.5
O=C(NCCN1CCN(C(=O)c2cccs2)CC1)C(=O)Nc1ccc(Br)cc1	73*	i	55	66	0.36
Cc1ccc(CSC2=NCCN2C(=O)C2CC2)cc1	-11	i	98	100	-1.2
COc1ccc(NS(=O)(=O)c2cccc(C(=O)N/N=C(\C)c3ccc(-n4ccnc4)cc3)c2)cc1	-4	i	90	90	-0.037
Cc1ccc(-n2c(SCC(N)=O)nnc2-c2ccccn2)cc1C	-5	i	99	107	0.33
Cc1cccc(S(=O)(=O)c2c(N)n(-c3ccccc3)c3nc4ccccc4nc23)c1	17	i	54	59	-0.75
Cc1sc2ncn(CC(=O)NCc3ccccn3)c(=O)c2c1S(=O)(=O)N1CCOCC1	0	i	82	72	0.32
COC(=O)C1=C(C)N(Cc2cccnc2)C(=O)/C1=C\c1sccc1C	18	i	/	/	0.32
COc1cc(OC)cc(C(=O)Nc2ccc(-c3nc4ccccc4o3)cc2)c1	29	+	77	69	0.72
OCCN1CCN(CC(O)COc2ccc(C34CC5CC(CC(C5)C3)C4)cc2)CC1 (stereo not drawn)	100*	+	/	/	6.4
CCOc1ccc(C(c2c(NC(=O)c3ccccc3)sc(C)c2C)N2CCN(CCO)CC2)cc1 (stereo not drawn)	45	i	38	44	0.79
COC(=O)C1=C(C)C(c2ccc(OC)cc2OC)NC(=O)N1 (stereo not drawn)	-3	i	107	99	2.8
CCC(=O)Nc1cccc(-c2cnc3ccccc3n2)c1	8	i	107	104	0.46
FC(F)(F)c1nnc2c(Sc3ccccc3)nc3ccc(Cl)cc3n12	8	i	3.6*	4	0.019
CCN(CC)S(=O)(=O)c1cccc(-c2cn3cc(C)ccc3n2)c1	85*	i	86	81	0.52
COc1ccc(/C=C(/C(=O)NCc2ccccc2)c2ccccc2)cc1	92*	i	95	103	0.28
COC(=O)C1=C(C)N(C)C(=S)NC1c1c(OC)ccc2ccccc12 (stereo not drawn)	10	+	/	/	0.31
O=C(Nc1cccc(Cl)c1)OCc1cncs1	78*	i	78	89	-0.56
COc1ccc(Cl)cc1N(CC(=O)Nc1ccccc1C(=O)NCc1ccco1)S(C)(=O)=O	83*	i	90	89	-0.38
COc1ccccc1NC(=O)CCSc1nc(C)cc(C)n1	-4	i	/	/	1.4
Cc1cc(C)c2ccc(=O)n(CC(=O)N/N=C/c3ccccc3Cl)c2n1	/	/	/	/	0.91
COc1ccc2nc(SCC(=O)NC3CCCc4ccccc43)[nH]c2c1 (stereo not drawn)	75*	i	80	93	-0.32
Cc1ccc(N2CCN(S(=O)(=O)N3CCCCC3)CC2)cc1Cl	76*	i	86	100	0.39
C/C(=N\NC(=O)C(N)=O)c1cccc(C(F)(F)F)c1	3	i	/	/	-0.65
SMILES	Lmaj promast	Autophagy HCS	bCat KO growth	PTEN del growth	Dynein transport
O=C1C(c2ccc(F)cc2)N(Cc2ccc3c(c2)OCO3)C(=O)CN1C1CCCCCC1 (stereo not drawn)	23	i	56	51	1.5
CCN(CC)CCn1c(=N)n(CCOc2ccccc2)c2ccccc21	93*	i	19	22	0.3
COCCSc1ccccc1C(=O)Nc1cc([N+](=O)[O-])ccc1OC	-2	i	/	/	-0.14
Cc1ccc(NC(=S)NCCN(C2CCCCC2)C2CCCC2)cc1	34	i	/	/	0.29
NS(=O)(=O)c1cccc(NC(=O)CSc2nc3ccccc3c(=O)n2CCCN2CCOCC2)c1	-8	+	100	97	-0.31
COc1cccc(OCc2cc(/C=N/Nc3ccc(C(=O)O)cc3)ccc2OC)c1	/	/	/	/	0.086
Cc1ccc(C)c(OCC(=O)Nc2ccc3c(c2)OCO3)c1C	23	i	70	71	0.34
CC(C)OC(=O)c1cccc(C(=O)Oc2ccccc2)n1	-2	i	92	103	-0.36
